{"source": "paper PMC4254268", "about": "(Cellular signalling, 2014)", "key": {"ERK1/2 in NRK-52E cells [1]": {"test_system": "ERK1/2 in NRK-52E cells", "assay": "TGF-β-induced ERK1/2 phosphorylation by Western blot", "format": "cell-based, rat", "conditions": "TGF-β 5 ng/ml, 15 min incubation, n=3", "outline": "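Rat kidney proximal epithelial NRK-52E cells in DMEM/F12 with 5% FBS are serum-starved 24 h, then exposed to TGF-β (5 ng/ml) for 15 min. Lysis is in Triton buffer (100 mM NaCl, 50 mM NaF, 5 mM EDTA, 1% Triton X-100, 50 mM Tris-HCl pH 7.4, plus NaVO4, PMSF, leupeptin), followed by sonication and a 10,000 g spin. 10-50 μg protein is run on 10% SDS-PAGE and blotted to PVDF. Phospho-ERK1/2 is detected by HRP chemiluminescence, then the membrane is stripped and reprobed for total ERK1/2. Bands are quantified by densitometry.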"}, "α-SMA in NRK-52E cells [2]": {"test_system": "α-SMA in NRK-52E cells", "assay": "α-SMA protein expression by Western blot", "format": "cell-based, rat", "conditions": "100 μM MGA 48 h", "outline": "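After 24 h serum starvation, cells received 100 uM MGA ± test agents for 48 h. Triton lysates were run on 10% SDS-PAGE and transferred to PVDF. Blots were probed overnight at 4°C with mouse anti-α-SMA (1:5000), then anti-mouse HRP (1:3000) and chemiluminescence. Membranes were stripped and re-probed for EFα1 (1:3000) as loading control. Densitometry; 3-4 cell passages.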"}, "NRK-52E cells [3]": {"test_system": "NRK-52E cells", "assay": "Cellular hypertrophy by 3H-leucine incorporation", "format": "cell-based, rat", "conditions": "100 μM MGA 48 h", "outline": "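Confluent NRK-52E cells were serum-starved for 24 h, then kept 48 h in serum-free medium ± 100 μM MGA and test agents. Cells were pulsed with 0.5 μCi 3H-leucine for the last 24 h at 37°C, washed in PBS and fixed 15 min in ice-cold 10% TCA. After 5% TCA washes, protein was dissolved in 0.05 N NaOH/0.1% SDS at 37°C and counted by scintillation. Triplicate wells; % of control per well; 5 cell passages.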"}, "[4]": {"test_system": "TGF-β release from NRK-52E cells", "assay": "TGF-β release into cell media by ELISA", "format": "cell-based, rat", "conditions": "MGA 48 h", "outline": "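Cells were seeded in 12-well plates, kept serum-free for 24 h, then treated with MGA ± test agents; serum-free cells served as controls. Media were collected on ice and TGF-β measured by ELISA (sensitivity 15 pg/ml). Release was expressed as ng/ml.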"}, "NRK-52E cells [5]": {"test_system": "NRK-52E cells", "assay": "Cell area in immunofluorescent images", "format": "cell-based, rat", "conditions": "MGA 48 hours", "outline": "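NRK-52E cells were serum-starved for 24 h, then exposed to MGA for 48 h. Immunofluorescent images were taken. Fields were chosen at random and every cell in each field was measured. Cell area was expressed as % of control cell area.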"}, "NRK-52E cells [6]": {"test_system": "NRK-52E cells", "assay": "Intracellular angiotensin peptide content by RIA", "format": "cell-based, rat", "outline": "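Cells were serum-free for 24 h, then given 100 uM MGA for 48 h; pellets were snap-frozen. Pellets were boiled 15 min in water, sonicated, acidified to 0.2% TFA and spun at 20,000g for 20 min at 4°C. Peptides were extracted on C18 (eluted in 80% methanol/0.2% TFA) and blanks subtracted. Ang I, Ang II and Ang-(1-7) were measured by separate RIAs; the Ang-(1-7) RIA also detects Ang-(2-7). Paired t-test versus control.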"}, "ERK1/2 in NRK-52E cells [7]": {"test_system": "ERK1/2 in NRK-52E cells", "assay": "MGA-induced ERK1/2 phosphorylation by Western blot", "format": "cell-based, rat", "conditions": "MGA 48 hours, immunoblot densitometry, n=3", "outline": "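Cells were serum-starved for 24 h, then treated with 100 uM MGA for 48 h. Lysis was in Triton buffer, pH 7.4, with NaVO4, PMSF and leupeptin. 10-50 μg protein was run on 10% SDS-PAGE and transferred to PVDF. Blots were probed overnight at 4°C with anti-phospho-ERK1/2 (1:2000), then stripped and re-probed for total ERK1/2 (1:3000). Detection was HRP chemiluminescence, with densitometry. 3 cell passages.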"}, "α-SMA in NRK-52E cells [8]": {"test_system": "α-SMA in NRK-52E cells", "assay": "α-SMA immunofluorescent staining", "format": "cell-based, rat", "conditions": "100 μM MGA 72 h, Ang-(1-7) 100 nM + DAL 10 μM", "outline": "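NRK-52E cells were grown 2 days on chamber slides in 5% FBS medium, then serum-free for 24 h. They were treated 72 h with 100 μM MGA ± test agents and fixed in 2% paraformaldehyde for 15 min. After 0.2% Triton permeabilisation and 3% BSA block, cells were stained overnight at 4°C with mouse anti-α-SMA (1:200), then Alexa Fluor 568 anti-mouse (1:400); nuclei with DAPI. Representative of 3 passages.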"}, "Ang-": {"assay": "Ang-", "format": "in vitro ADME, rat", "conditions": "n=3", "outline": "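NRK-52E cells grown to confluence are serum-starved 24 h, then kept 48 h in serum-free or 100 uM glycated albumin (MGA) medium. They are harvested, frozen at −80°C and homogenized in 10 mM HEPES, 125 mM NaCl, 10 μM ZnCl2, pH 7.4, then spun at 100,000g. 125I-Ang-(1-7) (0.5 nM) is incubated with 2 μg supernatant protein for 30 min at 37°C and stopped with ice-cold 1.0% phosphoric acid. Products are separated by isocratic reverse-phase HPLC with flow-through γ detection, identified against 125I standards, and reported as fmol/mg/min (Bradford protein).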"}}}
{"molecule": "TGF-β", "values": [{"measurement": "ERK1/2 phosphorylation, TGF-β alone", "setting": "ERK1/2 in NRK-52E cells [1]", "result": "stimulated"}]}
{"molecule": "MGA: AGE product: BSA incubated with 500 μM methylglyoxal for 24 hours", "values": [{"measurement": "Fold induction of α-SMA protein expression, MGA alone", "setting": "α-SMA in NRK-52E cells [2]; vs control cells", "result": 3, "unit": "fold"}, {"measurement": "Fold increase of 3H-leucine incorporation, MGA alone", "setting": "NRK-52E cells [3]", "result": "approximately 2 fold"}, {"measurement": "TGF-β release, MGA alone", "setting": "[4]; ELISA of media, control 0.4 ± 0.1, n=6", "result": "1.16 ± 0.1", "unit": "ng/mL"}, {"measurement": "Fold increase of TGF-β release, MGA alone", "setting": "[4]; vs control", "result": "approximately 3 fold"}, {"measurement": "Fold increase of cell area, MGA alone", "setting": "NRK-52E cells [5]", "result": "approximately 4 fold"}, {"measurement": "Cell area, MGA alone", "setting": "NRK-52E cells [5]; mean ± SEM n=3", "result": "467 ± 70 % of control"}, {"measurement": "Intracellular Ang-(1-7) peptide content", "setting": "NRK-52E cells [6]; 100 uM MGA 48 h, RIA, mean ± SEM, n=3, control cells 396 ± 59", "result": "219 ± 54", "unit": "fmol/mg protein"}, {"measurement": "Intracellular Ang I peptide levels vs control", "setting": "NRK-52E cells [6]; 100 uM MGA 48 h, RIA, n=3", "result": "not different"}, {"measurement": "Intracellular Ang II peptide levels vs control", "setting": "NRK-52E cells [6]; 100 uM MGA 48 h, RIA, n=3", "result": "not different"}, {"measurement": "Reduction of intracellular levels of Ang-(1-7)", "setting": "NRK-52E cells [6]; MGA exposure 48 hours", "result": "approximately 50%"}, {"measurement": "Fold increase in density of phosphorylated ERK 1, MGA alone", "setting": "ERK1/2 in NRK-52E cells [7]", "result": 2.5, "unit": "fold"}, {"measurement": "Fold increase in density of phosphorylated ERK 2, MGA alone", "setting": "ERK1/2 in NRK-52E cells [7]", "result": 4, "unit": "fold"}]}
{"molecule": "D-Ala^7-Ang-(1-7) [DAL, reference compound]", "values": [{"measurement": "Effect of DAL on the inhibition of MGA-induced α-SMA expression by Ang-(1-7)", "setting": "α-SMA in NRK-52E cells [2]; Ang-(1-7) 100 nM + DAL 10 μM", "result": "blocked"}, {"measurement": "Effect of DAL on the inhibition of MGA-induced MT by Ang-(1-7) (α-SMA staining)", "setting": "α-SMA in NRK-52E cells [8]", "result": "appeared to be reversed"}]}
{"molecule": "CC[C@H](C)[C@H](NC(=O)[C@H](Cc1ccc(O)cc1)NC(=O)[C@@H](NC(=O)[C@H](CCCNC(=N)N)NC(=O)[C@@H](N)CC(=O)O)C(C)C)C(=O)N[C@@H](Cc1c[nH]cn1)C(=O)N1CCC[C@H]1C(=O)O", "note": "[Ang-(1-7), Angiotensin-(1-7)]", "values": [{"measurement": "Metabolism of Ang-(1-7) to Ang-(1-4), MGA cells (abstract)", "setting": "Ang-; supernatant of MGA-treated NRK-52E cells", "result": "175 ± 9", "unit": "fmol/min/mg protein"}, {"measurement": "Metabolism of Ang-(1-7) to Ang-(1-4), control cells (abstract)", "setting": "Ang-; supernatant of control NRK-52E cells", "result": "115 ± 11", "unit": "fmol/min/mg protein"}]}
